# Data: PMC11605122 (Nature Communications, 2024)
# Legend:
# [1] = liver-to-body weight ratio; assay type: in vivo, mouse; conditions: DIO mice, G49, 6 h
# blood glucose = assay type: in vivo, mouse
# How it was run: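 DIO mice were fed 60%-fat HFD from 8 weeks of age, for 12 weeks (males) or 24 weeks (females); one male cohort was housed at 30 °C. The test compound was given s.c. every 2 days in 50 mM sodium phosphate/300 mM mannitol pH 6.9. Glucose and ketone bodies were read in tail-vein blood.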
# plasma ALT = assay type: in vivo, mouse; conditions: DIO mice
# How it was run: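 Plasma ALT was read with Reflotron strips and plasma TGs by colorimetric assay. Serum FGF21 and plasma adiponectin and insulin were measured by ELISA.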
# TUNEL analysis of eWAT = assay type: in vivo, mouse; conditions: 6 h post-G49
# How it was run: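 Paraffin-embedded eWAT sections were stained with a fluorimetric DeadEnd TUNEL kit, mounted in fluorescent medium and imaged by confocal microscopy.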
# [2] = test system: primary mouse hepatocytes; experiment: insulin-induced AKT Ser473 phosphorylation in hepatocytes; assay type: cell-based; conditions: pre-treatment with G49
# How it was run: (§1)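 Primary hepatocytes came from non-fasted male C57BL/6J mice fed HFD for 12 weeks, with or without in vivo treatment, by two-step collagenase perfusion. Cells were spun at 60 × g, purified on isotonic Percoll (1:1) at 230 × g and seeded on collagen. They were cultured 24 h at 37 °C, 5% CO2 before exposure to the test compound.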
# [3] = test system: eWAT stromal vascular fraction; experiment: immune cell populations in eWAT SVF; assay type: in vivo, mouse
# How it was run: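 eWAT was digested, stopped with EDTA, filtered at 100 µm and red cells lysed in ACK. The SVF was stained 20 min at RT in FACS buffer (1 mM EDTA, 25 mM HEPES, 1% FBS in PBS) with a panel including CD45, CD11b, F4/80, Ly6G, CD11c, CD206, SiglecF, T/NK markers and IL-4, or isotype controls. Acquisition was on a FACSCanto II.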
# plasma FFAs = assay type: in vivo, mouse; conditions: for plasma FFA elevation: DIO mice
# BAT, eWAT, iWAT = experiment: UCP1 and TH protein; assay type: in vivo, mouse
# brown adipocytes [4] = experiment: OCR in differentiated brown adipocytes; assay type: cell-based, mouse; conditions: G49, 16 h
# How it was run: (§2)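 Brown preadipocytes were immortalised by retroviral SV40 Large T (20% FBS, 8 μg/mL polybrene, 48 h) at 70–80% confluence. Differentiation began with 2 days in induction medium (0.5 μM dexamethasone, 0.5 mM IBMX, indomethacin, 1 μM rosiglitazone).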
# eWAT and iWAT weight = assay type: in vivo, mouse
# BAT explants = experiment: OCR in BAT explants; assay type: in vivo, mouse; conditions: BAT explants of mice treated with G49 for 3 days
# How it was run: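 BAT explants came from DIO mice given test compound or vehicle for 72 h. OCR was run as a Seahorse Mito Stress assay with 2 µM oligomycin A, 2 µM FCCP, then 10 µM rotenone plus 10 µM antimycin. OCR (pmol/min) came from O2 tension over time.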
# energy expenditure = assay type: in vivo, mouse; conditions: DIO mice, G49, day 3, light and dark phases
# How it was run: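 Mice entered metabolic cages 2 days before the first s.c. dose, which was given every 2 days. Indirect calorimetry parameters were then recorded for the following 3 days.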
# [5] = test system: primary mouse hepatocytes; experiment: fatty acid oxidation and Cpt1a in primary mouse hepatocytes; assay type: cell-based; conditions: 500 nM G49, 16 h
# How it was run: as §1
# [6] = MRI body composition, total/visceral fat, lean mass; assay type: in vivo, mouse
# brown adipocytes [7] = experiment: thermogenic gene expression and UCP1 in brown adipocytes; assay type: cell-based, mouse; conditions: G49, brown adipocytes
# How it was run: as §2
# [8] = test system: pancreatic islets from DIO mice; experiment: ex vivo glucose-stimulated insulin secretion; assay type: cell-based, mouse; conditions: 500 nM G49, 1 or 24 h
# How it was run: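 Islets were plated at 100 per 3 mL and treated the next day with 500 nM test compound for 1 or 24 h. After 1 h preincubation in KRB (2.8 mM glucose, 0.25% BSA, pH 7.4, 37 °C), batches of 3 islets were stimulated 1 h with 2.8 or 16.7 mM glucose. Insulin was measured by ELISA and normalised per islet; n = 4 mice.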
# brown adipocytes [9] = experiment: fatty acid oxidation in brown adipocytes; assay type: cell-based, mouse; conditions: G49, brown adipocytes
# How it was run: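 Palmitate oxidation to CO2 and to acid-soluble material (acyl-carnitine, Krebs cycle intermediates, acetyl-CoA) was measured in primary hepatocytes or differentiated brown adipocytes, with or without 500 nM test compound.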
# [10] = intrahepatic triglyceride content; assay type: in vivo, mouse; conditions: DIO mice
# [11] = peptide concentration in plasma; assay type: in vivo, mouse; conditions: DIO mice, 24 h post-injection, 100 nmol/kg s.c., n = 5; cAMP bioassay
# How it was run: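 Plasma activity was read in a cAMP assay on CHO cells expressing human GLP-1R, in HBSS pH 7.4 with 25 mM HEPES, 0.1% BSA and 0.5 mM IBMX. Serial dilutions were run in duplicate for 30 min at RT with HTRF detection. Standards were reference peptide spiked into 0.2% (final) naïve plasma. Sample ratio = sample EC50/reference EC50; concentration = known top concentration/ratio.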
# [12] = F4/80 and TH immunostaining of eWAT; assay type: in vivo, mouse; conditions: G49, 6 h
# BAT skin temperature = assay type: in vivo, mouse
# [13] = FGF21Alb-KO mice, G49 plus recombinant murine FGF21
sequence,measurement,setting,value
HSQGTFTSDYSKYLEEEAVRLFIC (40 kDa PEG) WLMNT-amide acetate salt [G49],liver-to-body weight ratio,[1],"an increase in lipid accumulation analyzed by H&E and oil-red O staining of liver sections, liver-to-body weight ratio, and alanine aminotransferase (ALT) activity"
same,blood glucose and adiposity,"blood glucose; female DIO mice, G49, 1 week",efficacy of G49 in reducing blood glucose and adiposity was also found in female mice
same,blood glucose and adiposity,"blood glucose; male DIO mice at thermoneutrality (30 °C), G49",in male mice housed at thermoneutrality
same,ALT elevation,"plasma ALT; G49 + GCGRant, 6 h",hepatic lipid overload and ALT elevation were not observed
same,ALT activity,"plasma ALT; G49, 6 h","an increase in lipid accumulation analyzed by H&E and oil-red O staining of liver sections, liver-to-body weight ratio, and alanine aminotransferase (ALT) activity"
same,TUNEL positive cells,TUNEL analysis of eWAT,presence of TUNEL positive cells
same,insulin-induced AKT Ser473 phosphorylation,[2],increased insulin sensitivity manifested by elevations in insulin-induced AKTSer473 phosphorylation
same,eWAT beiging signature,"[3]; DIO mice, G49 + ATGLi, 6 h",absence of the eWAT beiging signature
same,beige immune signature of SVF,"[3]; DIO mice, G49 + GCGRant, 6 h",loss of the beige immune signature of the SVF
same,Cd206+/Cd11c+ ratio in neutrophils,"[3]; SVF of eWAT, G49, 6 h",increased the Cd206^+/Cd11c^+ ratio
same,M2 and M1 macrophages,"[3]; SVF of eWAT, G49, 6 h","increase in M2 (Cd206^+) subpopulation, concomitantly with a decrease in M1 (Cd11c^+) cells"
same,eosinophils (SiglecF+/Cd11b+/Cd11c−),"[3]; SVF of eWAT, G49, 6 h",infiltration of eosinophils
same,neutrophil infiltration (Cd11b+Ly6g+),"[3]; SVF of eWAT, G49, 6 h",reduction in neutrophil infiltration
same,plasma FFA elevation,"plasma FFAs; G49 + Ex9-39, 6 h",retained its effect in elevating FFAs in the presence of Ex9-39
same,plasma FFA elevation,"plasma FFAs; G49 + GCGRant, 6 h",abolished the acute effects of G49 in reducing total and visceral adiposity at 6 h post-injection and FFA elevation
same,plasma FFAs,"plasma FFAs; UCP1−/− mice, G49, 6 h",showed elevations in FFAs (at 6 h)
same,plasma FFAs,"plasma FFAs; irradiated DIO mice, G49, 6 h",the elevation of FFAs was preserved
same,plasma FFAs,"plasma FFAs; lean Gcgr−/− mice, single injection of G49, 1–6 h",did not elevate plasma FFAs at 1–6 h in Gcgr^−/− mice
same,lipolysis at 6 h and 1 h,"plasma FFAs; lean or DIO mice, G49","increased lipolysis at 6 h, but not at 1 h post-injection"
same,UCP1 protein,"BAT, eWAT, iWAT; Adipoq−/− mice, G49",no increase in UCP1 protein levels was found
same,UCP1 expression in BAT,"BAT, eWAT, iWAT; DIO mice, G49 + ATGLi, 72 h",suppression of G49 effects on UCP1 expression and BAT temperature
same,UCP1 protein in BAT,"BAT, eWAT, iWAT; DIO mice, G49 + GCGRant",did not present an increase in UCP1 protein levels
same,UCP1 and TH protein in BAT,"BAT, eWAT, iWAT; DIO mice, G49, 1 week","increase in thermogenic-related genes (Cpt1b, Dio2, CoxIVi1, Ucp1, Th, Fgf21) and protein levels of UCP1 and TH in BAT"
same,UCP1 protein in BAT,"BAT, eWAT, iWAT; FGF21Alb-KO mice, G49, 1 week",a lower effect of G49 in increasing in UCP1 protein levels in BAT
same,UCP1 protein in BAT,"BAT, eWAT, iWAT; [13]",markedly increased UCP1 protein levels and BAT temperature
same,UCP1 and TH protein,"BAT, eWAT, iWAT; eWAT, G49, 1 week",higher UCP1 and TH protein content
same,UCP1 protein,"BAT, eWAT, iWAT; iWAT, G49, 1 week",a similar improvement was found
same,mitochondrial respiration,brown adipocytes [4],an increase in mitochondrial respiration
same,"fat depots (eWAT, iWAT)","eWAT and iWAT weight; DIO mice, G49 + ATGLi, 72 h",without reduction in fat depots
same,eWAT and iWAT depots,"eWAT and iWAT weight; FGF21Alb-KO mice, G49, 1 week",a partial reduction of eWAT and iWAT depots
same,basal and maximal respiration,BAT explants,increased basal and maximal respiration in BAT explants
same,energy expenditure,energy expenditure,a significant increase in EE
same,Cpt1a mRNA and FAO,[5],increased Cpt1a mRNA levels and FAO
same,visceral fat,"[6]; Adipoq−/− mice, G49, 1 week, vs Adipoq+/+",lower reduction in visceral fat
same,total and visceral adiposity,"[6]; DIO mice, G49 + GCGRant, 6 h",abolished the acute effects of G49 in reducing total and visceral adiposity at 6 h post-injection
same,"adiposity, fat mass, eWAT and iWAT weight","[6]; DIO mice, G49 with antagonists, alone or in combination, day 7","its administration with antagonists, either alone or in combination, totally blocked this effect"
same,thermogenic gene expression and UCP1 protein,brown adipocytes [7],"up-regulated lipolysis, thermogenic gene expression (Ucp1, Ppargc1a, Sir2) and UCP1 protein levels in BA"
same,insulin secretion,[8],also observed by ex vivo treatment of pancreatic islets from DIO mice with G49
same,Cpt1b expression and FAO,brown adipocytes [9],increased Cpt1b gene expression and FAO
same,hepatic lipid overload,"[10]; G49 + GCGRant, 6 h",hepatic lipid overload and ALT elevation were not observed
same,liver triglycerides,"[10]; G49, time course","elevated at 3–12 h post-injection, peaking at 6 h"
same,peptide plasma level,[11],121.7 ± 12.88 nM
same,F4/80 and TH positive immune cells,[12],F4/80 and Tyrosine Hydroxylase (TH) positive immune cells were found in some eWAT areas
same,BAT temperature,"BAT skin temperature; Adipoq−/− mice, G49",G49-mediated increase in BAT temperature was reduced
same,BAT temperature,"BAT skin temperature; DIO mice, G49 + ATGLi, 72 h",suppression of G49 effects on UCP1 expression and BAT temperature
same,BAT temperature,BAT skin temperature; [13],markedly increased UCP1 protein levels and BAT temperature
same,BAT activation,"BAT skin temperature; UCP1−/− mice, G49, 1 week",no features of BAT activation were found
